8 compounds from ChEMBL document CHEMBL4138275, “Taccalonolide Microtubule Stabilizers Generated Using Semisynthesis Define the Effects of Mono Acyloxy Moieties at C-7 or C-15 and Disubstitutions at C-7 and C-25” (J Nat Prod, 2018) can be followed below.

Active and inactive are the calls of the source. The calls are words filed in the database; no cut-off is given here.

Data set [1] has as its system HeLa. The data set can be described thus: Induction of microtubule stabilization in human HeLa cells assessed as bundling of interphase microtubule at 5 times IC50 after 18 hrs by indirect immunofluorescence assay. It is filed as cell-based. The method, boiled down: (§1)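 HeLa cells treated for 18 h at 5-fold each compound's own antiproliferative IC50, with EtOH as vehicle control. Mitotic and interphase microtubules stained by indirect immunofluorescence with a β-tubulin antibody and viewed by fluorescence microscopy.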

The test system of data set [2] is HeLa. In words: Induction of microtubule stabilization in human HeLa cells assessed as formation of multiple aberrant mitotic spindle at 5 times IC50 after 18 hrs by indirect immunofluorescence assay. In kind it is cell-based. The gist of the method: as §1
Data set [3] has as its system HeLa. The data set can be described thus: Antiproliferative activity against human HeLa cells after 48 hrs by sulforhodamine B assay. It is filed as functional, cell-based. The method, boiled down: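 HeLa cells (STR-validated) grown in BME with 10% FBS and gentamycin, seeded 2500/well, left to adhere overnight, then exposed to compounds for 48 h. Cell density read by sulforhodamine B staining. IC50 is the concentration giving 50% inhibition of cell density versus vehicle, fitted by nonlinear regression. Mean of 3 or 4 experiments, each in triplicate, ±SD.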
On the technique in general: The SRB assay estimates cell density from bound dye.

For another data set, the species on record is Sus scrofa. In words: Induction of porcine brain tubulin polymerization at 5 uM by turbidimetric method. The gist of the method:
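Compound or vehicle (1% EtOH) added; samples prepared on ice, then warmed to 37 °C to start polymerization. Rate and extent followed turbidimetrically at 340 nm.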

The nature of data set [4]: Toxicity in ip dosed athymic nude mouse harboring tumor. In kind it is organism-based. As to conditions: in vivo. The method, boiled down: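 Dose tolerance was assessed in tumor-bearing mice carrying drug-sensitive or drug-resistant xenografts, with compound given by ip injection. A cumulative maximal tolerated dose was determined.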

Regarding `CC(=O)O[C@H]1[C@H]2[C@H]([C@@H]3[C@@H](O)[C@@H]4[C@H]([C@H](C)[C@H]5O[C@]56OC(=O)[C@@](C)(O)[C@]46C)[C@@]3(C)[C@H]1OC(C)=O)[C@@H](OC(=O)C(C)(C)C)C(=O)[C@H]1C[C@@H]3O[C@@H]3[C@H](OC(C)=O)[C@]21C`, the outcome with HeLa [1], in the data set on HeLa [2] and in the data set filed under Sus scrofa was Active. Besides, half-maximal inhibition in the data set on HeLa [3] (IC50) was put at 9 nM.
With `CC(=O)O[C@H]1[C@H]2[C@H]([C@@H]3[C@@H](O)[C@@H]4[C@H]([C@H](C)[C@H]5O[C@]56OC(=O)[C@@](C)(O)[C@]46C)[C@@]3(C)[C@H]1OC(C)=O)[C@@H](OC(=O)C(C)C)C(=O)[C@H]1C[C@@H]3O[C@@H]3[C@H](OC(C)=O)[C@]21C`, the outcome in the data set on HeLa [1] and in the data set with HeLa [2] was Active. Also, it took 19 nM to reach half-maximal inhibition with HeLa [3] (IC50).
For `CC(=O)O[C@H]1[C@H]2[C@H]([C@@H]3[C@@H](O)[C@@H]4[C@H]([C@H](C)[C@H]5O[C@]56OC(=O)[C@@](C)(OC(=O)C5CC5)[C@]46C)[C@@]3(C)[C@H]1OC(C)=O)[C@@H](OC(=O)C1CC1)C(=O)[C@H]1C[C@@H]3O[C@@H]3[C@H](OC(C)=O)[C@]21C`, the outcome in the data set on HeLa [1] and in the data set with HeLa [2] was Active. 130 nM corresponded to half-maximal inhibition with HeLa [3] (IC50).
`CC(=O)O[C@H]1[C@H]2[C@H]([C@@H]3[C@@H](OC(=O)C(C)C)[C@@H]4[C@H]([C@H](C)[C@H]5O[C@]56OC(=O)[C@@](C)(O)[C@]46C)[C@@]3(C)[C@H]1OC(C)=O)[C@@H](O)C(=O)[C@H]1C[C@@H]3O[C@@H]3[C@H](OC(C)=O)[C@]21C`: the result in the data set with HeLa [1], with HeLa [2] and in the data set filed under Sus scrofa was Active. The MTD in data set [4] is below 10 mg/kg. Moreover, the IC50 (commonly the concentration at which inhibition is half-maximal) in the data set on HeLa [3] was 10.6 nM.
Turning to `CC(=O)O[C@H]1[C@H]2[C@H]([C@@H]3[C@@H](O)[C@@H]4[C@H]([C@H](C)[C@H]5O[C@]56OC(=O)[C@@](C)(OC(=O)CC(C)C)[C@]46C)[C@@]3(C)[C@H]1OC(C)=O)[C@@H](OC(=O)CC(C)C)C(=O)[C@H]1C[C@@H]3O[C@@H]3[C@H](OC(C)=O)[C@]21C`, the result with HeLa [1] and in the data set with HeLa [2] was Active. The IC50 with HeLa [3] was determined as 250 nM.
Take `CC(=O)O[C@H]1[C@H]2[C@H]([C@@H]3[C@@H](OC=O)[C@@H]4[C@H]([C@H](C)[C@H]5O[C@]56OC(=O)[C@@](C)(O)[C@]46C)[C@@]3(C)[C@H]1OC(C)=O)[C@@H](O)C(=O)[C@H]1C[C@@H]3O[C@@H]3[C@H](OC(C)=O)[C@]21C`: the result in the data set on HeLa [2] was Active. Also, the IC50 in the data set with HeLa [3] was 8.4 nM.
Regarding `CC(=O)O[C@H]1[C@H]2[C@H]([C@@H]3[C@@H](OC(=O)C(C)(C)C)[C@@H]4[C@H]([C@H](C)[C@H]5O[C@]56OC(=O)[C@@](C)(O)[C@]46C)[C@@]3(C)[C@H]1OC(C)=O)[C@@H](O)C(=O)[C@H]1C[C@@H]3O[C@@H]3[C@H](OC(C)=O)[C@]21C`, the outcome in the data set with HeLa [1] and in the data set on HeLa [2] was Active. This compound also yielded an MTD in data set [4] below 10 mg/kg. 4.2 nM corresponded to half-maximal inhibition in the data set on HeLa [3] (IC50).
Regarding `CC(=O)O[C@H]1[C@H]2[C@H]([C@@H]3[C@@H](O)[C@@H]4[C@H]([C@H](C)[C@H]5O[C@]56OC(=O)[C@@](C)(OC(=O)C(C)C)[C@]46C)[C@@]3(C)[C@H]1OC(C)=O)[C@@H](OC(=O)C(C)C)C(=O)[C@H]1C[C@@H]3O[C@@H]3[C@H](OC(C)=O)[C@]21C`, the result with HeLa [2] was Active. In the data set with HeLa [3], this compound returned an IC50 of 790 nM.
